Data on 18 molecules can be found in ChEMBL document CHEMBL1146355, “Synthesis and cytotoxic evaluation of C-9 oxidized podophyllotoxin derivatives” (Bioorg Med Chem, 2007).

Common to all, as to type: functional, cell-based
The nature of experiment [1]: Cytotoxicity against human MEL28 cells after 4 days. The following applies: SK-MEL-28, 96 h. A digest of the protocol:
(§1)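 Cells seeded at 2 × 10⁴/well in MEM with 10% FCS containing the compound at different concentrations. Incubated 4 days at 37 °C under 10% CO₂ and 98% humidity. Drug-free control wells were counted daily to confirm exponential growth. Read-out was crystal violet staining, then inhibition estimated by comparison with controls.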

The subject of experiment [2] is P388. Nature of the experiment: Cytotoxicity against mouse P388 cells after 4 days. Conditions: P388, 96 h. In a few lines: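 Murine leukaemia cells seeded at 1 × 10⁴/well in MEM with 10% FCS containing the compound at different concentrations. Incubated 4 days at 37 °C under 10% CO₂ and 98% humidity, with drug-free controls counted daily to confirm exponential growth. Inhibition judged by inverted microscopy against controls, with no staining.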

Experiment [3] has as its system A549. As to the kind of experiment: Cytotoxicity against human A549 cells after 4 days. Conditions: A549, 96 h. A digest of the protocol: as §1
Experiment [4] relates to HT-29. Nature of the experiment: Cytotoxicity against human HT29 cells after 4 days. Conditions: HT-29, 96 h. A digest of the protocol: as §1

By IC50 is commonly meant the concentration that inhibits the measured activity by half. Higher therefore signals a need for much substance.

Some results are limits rather than exact numbers.

The molecule `COc1cc([C@@H]2c3cc4c(cc3C=C(C=O)[C@H]2CO)OCO4)cc(OC)c1OC` yielded an IC50 in experiment [1] of 250 nM.

For the molecule `CCCCCCNC(=O)c1cc2cc3c(cc2c(-c2cc(OC)c(OC)c(OC)c2)c1C(=O)NCCCCCC)OCO3`, the IC50 in experiment [2], in experiment [3] and in experiment [4] was 2000 nM in each case.

Consider `COc1cc(-c2c3c(cc4cc5c(cc24)OCO5)C(=O)N(CCO)C3=O)cc(OC)c1OC`, for which the IC50 in experiment [2], in experiment [3] and in experiment [4] was 2200 nM each time.

In turn, `COC(=O)[C@@H]1C(/C=N/O)=Cc2cc3c(cc2[C@H]1c1cc(OC)c(OC)c(OC)c1)OCO3` returned a half-inhibitory concentration (IC50) in experiment [1] of 2300 nM.

Turning to `COC(=O)[C@@H]1C(C(=O)Nc2ccc(C)cc2)=Cc2cc3c(cc2[C@H]1c1cc(OC)c(OC)c(OC)c1)OCO3`, the IC50 in experiment [2], in experiment [3], in experiment [4] and in experiment [1] was 1900 nM each time.

Regarding `CCCCCCNC(=O)C1=Cc2cc3c(cc2[C@@H](c2cc(OC)c(OC)c(OC)c2)[C@@H]1C(=O)OC)OCO3`, the IC50 in experiment [2], in experiment [3] and in experiment [4] was 1900 nM each time.

For `COC(=O)C1=Cc2cc3c(cc2[C@@H](c2cc(OC)c(OC)c(OC)c2)[C@@H]1C(=O)OC)OCO3`, the IC50 in experiment [2], in experiment [3], in experiment [4] and in experiment [1] was 5100 nM each time.

For `COc1cc([C@@H]2c3cc4c(cc3C=C(C(=O)O)[C@H]2C(=O)O)OCO4)cc(OC)c1OC`, the half-inhibitory concentration (IC50) in experiment [2], in experiment [3], in experiment [4] and in experiment [1] was > 20000 nM each time.

With `COC(=O)[C@@H]1C(C(=O)O)=Cc2cc3c(cc2[C@H]1c1cc(OC)c(OC)c(OC)c1)OCO3`, the IC50 in experiment [2], in experiment [3], in experiment [4] and in experiment [1] was > 20000 nM each time.

As to `COc1cc([C@@H]2c3cc4c(cc3[C@H](O)[C@H]3COC(=O)[C@H]23)OCO4)cc(OC)c1OC` [PODOFILOX], half-maximal inhibition in experiment [4] (IC50) required 12 nM.

Regarding `COc1cc([C@@H]2c3cc4c(cc3C=C3C(=O)OC[C@H]32)OCO4)cc(OC)c1OC`, the IC50 in experiment [2], in experiment [3], in experiment [4] and in experiment [1] was > 20000 nM throughout.

Consider `COC(=O)[C@@H]1C(C=O)=Cc2cc3c(cc2[C@H]1c1cc(OC)c(OC)c(OC)c1)OCO3` [PODOPHYLLIC ALDEHYDE], for which, in experiment [1], the half-inhibitory concentration (IC50) was 230 nM.

Consider `COc1cc([C@H]2C3=C(Cc4cc5c(cc42)OCO5)C(O)OC3=O)cc(OC)c1OC` (stereo partly drawn), for which the IC50 in experiment [2], in experiment [3] and in experiment [4] was 1200 nM each time.

For `COC(=O)[C@@H]1C(C(=O)Nc2ccccc2)=Cc2cc3c(cc2[C@H]1c1cc(OC)c(OC)c(OC)c1)OCO3`, the IC50 in experiment [2], in experiment [3] and in experiment [4] was 1900 nM in each case.

In the case of `COC(=O)[C@@H]1C(C(=O)Nc2cc(OC)c(OC)c(OC)c2)=Cc2cc3c(cc2[C@H]1c1cc(OC)c(OC)c(OC)c1)OCO3`, the IC50 in experiment [2], in experiment [3] and in experiment [4] was 1700 nM throughout.

For the molecule `COC(=O)[C@@H]1C(C(=O)OC(C)=O)=Cc2cc3c(cc2[C@H]1c1cc(OC)c(OC)c(OC)c1)OCO3`, the IC50 in experiment [2], in experiment [3], in experiment [4] and in experiment [1] was 10000 nM each time.

In the case of `COc1cc([C@@H]2c3cc4c(cc3C=C3C(=O)OC(=O)[C@H]32)OCO4)cc(OC)c1OC`, the IC50 in experiment [2], in experiment [3], in experiment [4] and in experiment [1] was 12000 nM each time.

For the molecule `COC(=O)[C@@H]1C(C#N)=Cc2cc3c(cc2[C@H]1c1cc(OC)c(OC)c(OC)c1)OCO3`, the IC50 in experiment [3], in experiment [4] and in experiment [1] was 2400 nM in each case.
